# Laboratory results from ChEMBL document CHEMBL4627260, “Optimisation of estrogen receptor subtype-selectivity of a 4-Aryl-4H-chromene scaffold previously identified by virtual screening” (Bioorg Med Chem, 2020).
# Experiments:
# [1] = target: Estrogen receptor beta (Homo sapiens, UniProt Q92731); experiment: Displacement of fluorescent estrogen ligand from recombinant human full length untagged ERbeta expressed in baculovirus infected insect cells incubated in dark for 2 hrs by Beacon single-tube fluorescent polarization assay
# Estrogen receptor beta, sequence (Q92731 whole entry): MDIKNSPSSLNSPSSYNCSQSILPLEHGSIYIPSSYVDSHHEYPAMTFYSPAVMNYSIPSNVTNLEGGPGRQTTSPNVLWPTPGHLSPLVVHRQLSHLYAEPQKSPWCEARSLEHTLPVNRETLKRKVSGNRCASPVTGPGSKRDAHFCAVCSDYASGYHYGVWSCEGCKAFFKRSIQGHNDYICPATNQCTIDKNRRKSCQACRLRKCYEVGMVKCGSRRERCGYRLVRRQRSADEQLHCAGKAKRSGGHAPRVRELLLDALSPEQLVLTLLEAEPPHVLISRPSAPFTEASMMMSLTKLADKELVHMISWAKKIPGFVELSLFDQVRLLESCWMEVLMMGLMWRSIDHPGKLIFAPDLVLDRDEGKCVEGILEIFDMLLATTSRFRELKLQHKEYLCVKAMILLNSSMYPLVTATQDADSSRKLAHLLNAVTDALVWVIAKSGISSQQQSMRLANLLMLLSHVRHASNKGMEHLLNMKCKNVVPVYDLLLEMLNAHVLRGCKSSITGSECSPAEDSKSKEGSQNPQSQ
# [2] = test system: MCF7; experiment: Antiproliferative activity against human MCF7 cells assessed as inhibition of cell viability after 72 hrs by MTT assay; assay type: functional, cell-based; conditions: MCF7, 72 h
# Method in brief: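 MCF-7 cells grown in Eagle's MEM with 10% fetal calf serum, 2 mM L-glutamine, penicillin/streptomycin and 1% non-essential amino acids. Seeded at 2.5×10^4 cells/mL, 24 h at 37 °C, 5% CO2. Dosed from ethanol stocks at 1 nM–100 μM final (vehicle 1% v/v ethanol), 72 h. MTT 1 mg/mL for 2 h in dark, DMSO solubilisation, absorbance 595 nm. Viability relative to vehicle; mean ± S.E.M., at least two experiments in triplicate.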
# [3] = target: T1, Estrogen receptor (Homo sapiens, UniProt P03372); experiment: Displacement of fluorescent estrogen ligand from recombinant human full length untagged ERalpha expressed in baculovirus infected insect cells incubated in dark for 2 hrs by Beacon single-tube fluorescent polarization assay
# T1 sequence (P03372 whole entry): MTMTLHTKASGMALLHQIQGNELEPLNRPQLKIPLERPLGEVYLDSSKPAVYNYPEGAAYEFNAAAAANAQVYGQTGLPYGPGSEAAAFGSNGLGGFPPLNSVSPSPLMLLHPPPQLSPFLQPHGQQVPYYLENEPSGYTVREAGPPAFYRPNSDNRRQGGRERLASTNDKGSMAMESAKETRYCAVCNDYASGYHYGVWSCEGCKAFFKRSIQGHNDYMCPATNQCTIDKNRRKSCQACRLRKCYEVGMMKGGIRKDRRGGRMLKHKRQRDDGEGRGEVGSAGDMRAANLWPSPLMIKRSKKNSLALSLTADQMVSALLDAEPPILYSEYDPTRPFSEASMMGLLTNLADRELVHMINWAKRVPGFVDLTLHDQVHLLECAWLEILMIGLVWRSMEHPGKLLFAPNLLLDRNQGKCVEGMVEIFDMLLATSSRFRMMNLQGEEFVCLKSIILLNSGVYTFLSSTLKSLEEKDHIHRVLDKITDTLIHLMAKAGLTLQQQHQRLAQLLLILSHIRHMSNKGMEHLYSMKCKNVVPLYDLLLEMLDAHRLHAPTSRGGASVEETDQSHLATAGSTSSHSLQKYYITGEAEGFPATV
# [4] = test system: MCF7; experiment: Toxicity in human MCF7 cells assessed as cell death at 10 uM incubated for 72 hrs by LDH assay relative to control; assay type: cell-based; conditions: mcf7, 72 h
# Method in brief: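 LDH release assay (CytoTox 96). MCF-7 cells seeded at 1×10^4 cells/well for 24 h, dosed with ethanol vehicle (1% v/v) and incubated 72 h. Medium mixed with substrate for 20 min at room temperature in dark, stopped, absorbance read at 490 nm. Lysis is percent of a lysis-solution control (100% lysis, 45 min); three experiments in triplicate, mean ± SEM.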
# [5] = Chemical stability of the compound in pH 7.4 phosphate buffer assessed as half life by HPLC method; assay type: physicochemical
# Method in brief: (§1)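 Stock of 5 mg compound in 10 mL mobile phase; 30 μL diluted into 1 mL phosphate buffer (pH 4, 7.4 or 9, British Pharmacopoeia). Injected immediately and sampled at 0, 5, 30, 60, 90, 120 min and 21 h. HPLC with UV detection at 254 nm, acetonitrile:water 80:20 mobile phase, 1 mL/min over 10 min.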
# [6] = Chemical stability of the compound in phosphate buffer at pH 4 assessed as compound remaining after 30 mins by HPLC method; assay type: physicochemical; conditions: read-out: Stability; method in brief: as §1
# [7] = Stability in human plasma assessed as half life by HPLC method; assay type: ADME, cell-free
# Method in brief: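 Human blood plasma (2.0 mL) mixed with PBS containing 10% DMSO (1.6 mL) and pre-warmed to 37 °C. Compound added as 400 μL of a 1.0 mg/mL stock. Aliquots of 100 μL quenched in 900 μL acetonitrile, centrifuged and filtered. Sampled every 15 min for 1 h, then hourly to 3 h, plus 24 h. C18 reverse-phase HPLC at 25 °C, H2O:ACN:MeOH mobile phase, 1.0 mL/min.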
# [8] = Chemical stability of the compound in pH 9 phosphate buffer assessed as half life by HPLC method; assay type: physicochemical; method in brief: as §1
SMILES,IC50 [1],IC50 [2],IC50 [3],half-life [5],remaining at 0.5 h [6],half-life [7],half-life [8],Activity [4]
N#CC1=C(N)Oc2cc(O)ccc2C1c1ccc(OCCN2CCCC2)cc1 (configuration not stated),> 10 µM,> 50 µM,0.89 µM,,,,,
CCOC(=O)C1=C(N)Oc2cc(O)ccc2C1c1ccccc1 (configuration not stated),0.61 µM,> 100 µM,2.36 µM,,,,,
COC(=O)C1=C(N)Oc2cc(O)ccc2C1c1ccc(O)cc1 (configuration not stated),10 µM,> 100 µM,0.79 µM,,,,,
CCOC(=O)C1=C(N)Oc2cc(O)ccc2C1c1ccc(OCC)cc1 (configuration not stated),,> 100 µM,,,,,,
N#CC1=C(N)Oc2cc(O)ccc2C1c1ccc(OCCN2CCCCC2)cc1 (configuration not stated),10.4 µM,23.2 µM,1.47 µM,,,,,
CC/C(=C(\c1ccccc1)c1ccc(OCCN(C)C)cc1)c1ccccc1 [TAMOXIFEN],,,,,,,,13.4%
COC(=O)C1=C(N)Oc2cc(O)ccc2C1c1ccc(OCCN2CCCC2)cc1 (configuration not stated),0.35 µM,19.6 µM,0.02 µM,,,,,0%
CCOC(=O)C1=C(N)Oc2cc(O)ccc2C1c1ccc(O)cc1 (configuration not stated),,> 100 µM,,,,,,
CCOC(=O)C1=C(N)Oc2cc(O)ccc2C1c1ccc(OCCN2CCCC2)cc1 (configuration not stated),3.1 µM,27.3 µM,1.41 µM,,,,,0%
COC(=O)C1=C(N)Oc2cc(O)ccc2C1c1ccc(OCCN2CCOCC2)cc1 (configuration not stated),0.63 µM,> 100 µM,109 µM,,,,,
CCOC(=O)C1=C(N)Oc2cc(O)ccc2C1c1ccc(OCCN2CCOCC2)cc1 (configuration not stated),2.44 µM,18.8 µM,0.22 µM,,,,,0%
CCCCOC(=O)C1=C(N)Oc2cc(O)ccc2C1c1ccc(OCCN2CCCCC2)cc1 (configuration not stated),2.35 µM,31.8 µM,0.03 µM,> 24 h,32%,> 24 h,> 24 h,
N#CC1=C(N)Oc2cc(O)ccc2C1c1ccccc1 (configuration not stated),8.39 µM,> 100 µM,> 10 µM,,,,,
CCOC(=O)C1=C(N)Oc2cc(O)ccc2C1c1ccc(OC)c(OC)c1 (configuration not stated),,> 100 µM,,,,,,
N#CC1=C(N)Oc2cc(O)ccc2C1c1ccc(OCCN2CCOCC2)cc1 (configuration not stated),> 50 µM,35.3 µM,14 µM,,,,,0%

# Further lines, with some results ahead:
IC50 [1],IC50 [2],IC50 [3],half-life [5],remaining at 0.5 h [6],half-life [7],half-life [8],SMILES,Activity [4]
6.55 µM,7.73 µM,0.02 µM,,,,,CCCCOC(=O)C1=C(N)Oc2cc(O)ccc2C1c1ccc(OCCN2CCCC2)cc1 (configuration not stated),
0.37 µM,2.65 µM,0.09 µM,,,,,CC(C)(C)OC(=O)C1=C(N)Oc2cc(O)ccc2C1c1ccc(OCCN2CCCCC2)cc1 (configuration not stated),
0.22 µM,16.2 µM,0.05 µM,,,,,COC(=O)C1=C(N)Oc2cc(O)ccc2C1c1ccc(OCCN2CCCCC2)cc1 (configuration not stated),0%
> 100 µM,4.5 µM,40.3 µM,,,,,CCOC(=O)C1=C(N)Oc2cc(O)ccc2C1c1ccc(OCc2ccccc2)cc1 (configuration not stated),
0.06 µM,8.75 µM,0.02 µM,> 24 h,27%,> 24 h,> 24 h,CCOC(=O)C1=C(N)Oc2cc(O)ccc2C1c1ccc(OCCN2CCCCC2)cc1 (configuration not stated),0%
0.67 µM,10 µM,0.01 µM,,,,,CC(C)(C)OC(=O)C1=C(N)Oc2cc(O)ccc2C1c1ccc(OCCN2CCCC2)cc1 (configuration not stated),
1.59 µM,10.8 µM,3.3 µM,,,,,COC(=O)C1=C(N)Oc2cc(O)ccc2C1c1ccccc1 (configuration not stated),
